Activity calls are given as the source filed them. The rule behind the calls is not given here.

Common to all, as to format: cell-based
The subject of series [1] is DLD-1. Put plainly: Inhibition of TNF-alpha/IFN-gamma/IL-1beta-induced human CXCL10 (972 bp) promoter activity expressed in human DLD1 cells assessed as reduction in IL8 expression pretreated at 131.5 uM for 1 hr prior to 16 hrs cytokine challenge by proteome profiling method relative to untreated-control. Summed up:
(§1)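 DLD-1 starved 16 h in 0.5% FCS, seeded 5×10^6 cells/mL, pretreated 1 h with compound, then stimulated 16 h with 10 ng/mL TNF-α, 10 ng/mL IFN-γ, 5 ng/mL IL-1β. Supernatant cytokines/chemokines detected on Human Cytokine Array Panel A antibody array.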

Series [2] deals with T1, Signal transducer and activator of transcription 1-alpha/beta (Homo sapiens) (UniProt P42224).
T1 sequence (whole entry): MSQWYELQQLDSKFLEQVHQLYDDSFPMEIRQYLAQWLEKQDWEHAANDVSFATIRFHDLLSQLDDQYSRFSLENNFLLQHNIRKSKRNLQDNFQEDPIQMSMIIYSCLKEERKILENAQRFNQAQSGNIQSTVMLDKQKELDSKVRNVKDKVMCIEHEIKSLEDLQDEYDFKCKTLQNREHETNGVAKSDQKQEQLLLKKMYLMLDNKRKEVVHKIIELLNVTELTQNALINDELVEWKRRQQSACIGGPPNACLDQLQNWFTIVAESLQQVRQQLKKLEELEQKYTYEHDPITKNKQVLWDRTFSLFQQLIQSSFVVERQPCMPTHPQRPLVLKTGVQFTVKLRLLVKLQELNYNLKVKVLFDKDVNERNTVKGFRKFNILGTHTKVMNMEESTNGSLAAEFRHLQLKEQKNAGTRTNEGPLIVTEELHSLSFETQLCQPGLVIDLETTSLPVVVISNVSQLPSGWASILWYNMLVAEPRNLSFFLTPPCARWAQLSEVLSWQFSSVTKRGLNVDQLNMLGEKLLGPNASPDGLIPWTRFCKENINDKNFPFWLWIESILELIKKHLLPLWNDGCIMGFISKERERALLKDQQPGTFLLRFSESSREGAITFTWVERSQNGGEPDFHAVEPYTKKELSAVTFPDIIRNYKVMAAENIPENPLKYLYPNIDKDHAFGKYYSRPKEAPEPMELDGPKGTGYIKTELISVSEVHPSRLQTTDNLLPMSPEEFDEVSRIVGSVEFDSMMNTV
Nature of the series: Inhibition of Stat1 (unknown origin) expressed human DLD1 cells assessed as reduction in TNF-alpha gene expression pretreated at 67.75 uM for 1 hr by RT-PCR method relative to untreated-control. The note with it: DLD-1. In a few lines:
(§2)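 DLD-1 seeded 5×10^5 cells/mL, grown 24 h, starved 16 h in 0.5% FCS, pretreated with compound 1 h, then stimulated with 10 ng/mL TNF-α, 10 ng/mL IFN-γ, 5 ng/mL IL-1β for 5 h. tnf-α, il-1β, inos mRNA by two-step qRT-PCR, Pfaffl relative quantification, normalised to gapdh; stimulated-untreated control = 100%. Mean ± SEM, three independent experiments.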

Series [3] deals with T1, Signal transducer and activator of transcription 1-alpha/beta (Homo sapiens). Put plainly: Inhibition of Stat1 (unknown origin) expressed in human DLD1 cells assessed as reduction in iNOS gene expression pretreated at 67.75 uM for 1 hr by RT-PCR method relative to untreated-control. The note with it: DLD-1. In a few lines:
as §2

The target is the same in series [4]. Nature of the series: Inhibition of Stat1 (unknown origin)-induced human CXCL10 (972 bp) promoter activity expressed in TNF-alpha/IFN-gamma/IL-1beta-stimulated human DLD1 cells after 24 hrs by luciferase reporter assay. The note with it: DLD-1. Summed up:
(§3)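 DLD-1 in 24-well plates, switched to 0.5% FCS without antibiotics a day before lipofection (Lipofectamine 2000, 0.8 µg plasmid) with 972 bp CXCL10 promoter, NF-κB, GAS/Stat1 or ISRE luciferase reporters plus pRL-CMV. Stimulated 24 h with 10 ng/mL TNF-α, 10 ng/mL IFN-γ, 5 ng/mL IL-1β ± compound; Dual-Glo firefly/Renilla read. Stimulation-only = 100%; mean ± SEM, ≥3 experiments.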
A general note: In a reporter assay the amount or activity of a reporter protein is the signal.

The test system of series [5] is DLD-1. Put plainly: Inhibition of TNF-alpha/IFN-gamma/IL-1beta-induced human CXCL10 (972 bp) promoter activity expressed in human DLD1 cells assessed as reduction in IL1-beta expression pretreated at 131.5 uM for 1 hr prior to 16 hrs cytokine challenge by proteome profiling method relative to untreated-control. In a few lines:
as §1

The subject of series [6] is DLD-1. Nature of the series: Inhibition of TNF-alpha/IFN-gamma/IL-1beta-induced human CXCL10 (972 bp) promoter activity expressed in human DLD1 cells assessed as CXCL10 gene expression at 131.5 uM after 5 hrs by RT-PCR method relative to untreated-control. Summed up:
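Cells starved 16 h (0.5% FCS), compound pretreatment 1 h, then TNF-α 10 ng/mL/IFN-γ 10 ng/mL/IL-1β 5 ng/mL for 5 h. Total RNA analysed by two-step qRT-PCR for cxcl10, gapdh-corrected (Pfaffl); induced vs uninduced and treated-induced vs untreated-induced (100%).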

Series [7] has as its target T2, Nuclear factor NF-kappa-B complex (Homo sapiens) (UniProt Q00653+P19838+Q04206). Put plainly: Inhibition of NF-kappaB (unknown origin) expressed human DLD1 cells assessed as reduction in iNOS gene expression pretreated at 67.75 uM for 1 hr by RT-PCR method relative to untreated-control. The note with it: DLD-1. Summed up: as §2
In series [8] the test system is DLD-1. Put plainly: Inhibition of TNF-alpha/IFN-gamma/IL-1beta-induced human CXCL10 (972 bp) promoter activity expressed in human DLD1 cells assessed as reduction in CXCL1 expression pretreated at 131.5 uM for 1 hr prior to 16 hrs cytokine challenge by proteome profiling method relative to untreated-control. In a few lines: as §1
Series [9] deals with DLD-1. Put plainly: Inhibition of TNF-alpha/IFN-gamma/IL-1beta-induced human CXCL10 (972 bp) promoter activity expressed in human DLD1 cells assessed as reduction in CXCL10 expression pretreated at 131.5 uM for 1 hr prior to 16 hrs cytokine challenge by proteome profiling method relative to untreated-control. Summed up:
as §1

Series [10] addresses T2, Nuclear factor NF-kappa-B complex (Homo sapiens). Nature of the series: Inhibition of NF-kappaB (unknown origin) expressed human DLD1 cells assessed as reduction in IL1-beta gene expression pretreated at 67.75 uM for 1 hr by RT-PCR method relative to untreated-control. The note with it: DLD-1. In a few lines: as §2
Series [11] deals with DLD-1. Nature of the series: Inhibition of TNF-alpha/IFN-gamma/IL-1beta-induced human CXCL10 (972 bp) promoter activity expressed in human DLD1 cells assessed as reduction in IL-27 expression pretreated at 131.5 uM for 1 hr prior to 16 hrs cytokine challenge by proteome profiling method relative to untreated-control. Summed up:
as §1

In series [12] the target is T2, Nuclear factor NF-kappa-B complex (Homo sapiens). Nature of the series: Inhibition of NF-kappaB (unknown origin) expressed human DLD1 cells assessed as reduction in TNF-alpha gene expression pretreated at 67.75 uM for 1 hr by RT-PCR method relative to untreated-control. The note with it: DLD-1. Summed up: as §2
The subject of series [13] is DLD-1. Put plainly: (§4) Inhibition of TNF-alpha/IFN-gamma/IL-1beta-induced human CXCL10 (972 bp) promoter activity expressed in human DLD1 cells after 24 hrs by luciferase reporter assay. In a few lines: as §3
The nature of series [14]: as §4. The note with it: DLD-1, 24 h. Summed up: as §3
The target of series [15] is T1, Signal transducer and activator of transcription 1-alpha/beta (Homo sapiens). Put plainly: Inhibition of Stat1 (unknown origin) expressed human DLD1 cells assessed as reduction in IL1-beta gene expression pretreated at 67.75 uM for 1 hr by RT-PCR method relative to untreated-control. The note with it: DLD-1. Summed up:
as §2

Series [16] in a line: Cytotoxicity against human DLD1 cells up to 158 uM after 48 hrs by XTT assay. The note with it: dld-1, 48 h. In a few lines: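 DLD-1 cells (RPMI 1640, 25 mM HEPES, 10% FCS, 37 °C, 5% CO2) exposed to compound for 48 h; viability read as XTT reduction to coloured formazan.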
On the technique in general: Formazan colour is commonly taken as a measure of viable cells.

Series [17] in a line: Inhibition of TNF-alpha/IFN-gamma/IL-1beta-induced human CXCL10 (972 bp) promoter activity expressed in human DLD1 cells after 24 hrs by […]-driven luciferase reporter assay. The note with it: DLD-1, 24 h. In a few lines:
as §3

The test system of series [18] is DLD-1. Nature of the series: Inhibition of TNF-alpha/IFN-gamma/IL-1beta-induced human CXCL10 (972 bp) promoter activity expressed in human DLD1 cells assessed as reduction in TNF-alpha expression pretreated at 131.5 uM for 1 hr prior to 16 hrs cytokine challenge by proteome profiling method relative to untreated-control. In a few lines:
as §1

The subject of series [19] is DLD-1. Nature of the series: Inhibition of TNF-alpha/IFN-gamma/IL-1beta-induced human CXCL10 (972 bp) promoter activity expressed in human DLD1 cells assessed as reduction in MIF expression pretreated at 131.5 uM for 1 hr prior to 16 hrs cytokine challenge by proteome profiling method relative to untreated-control. Summed up:
as §1

T2 sequence (P19838 whole entry, looked up): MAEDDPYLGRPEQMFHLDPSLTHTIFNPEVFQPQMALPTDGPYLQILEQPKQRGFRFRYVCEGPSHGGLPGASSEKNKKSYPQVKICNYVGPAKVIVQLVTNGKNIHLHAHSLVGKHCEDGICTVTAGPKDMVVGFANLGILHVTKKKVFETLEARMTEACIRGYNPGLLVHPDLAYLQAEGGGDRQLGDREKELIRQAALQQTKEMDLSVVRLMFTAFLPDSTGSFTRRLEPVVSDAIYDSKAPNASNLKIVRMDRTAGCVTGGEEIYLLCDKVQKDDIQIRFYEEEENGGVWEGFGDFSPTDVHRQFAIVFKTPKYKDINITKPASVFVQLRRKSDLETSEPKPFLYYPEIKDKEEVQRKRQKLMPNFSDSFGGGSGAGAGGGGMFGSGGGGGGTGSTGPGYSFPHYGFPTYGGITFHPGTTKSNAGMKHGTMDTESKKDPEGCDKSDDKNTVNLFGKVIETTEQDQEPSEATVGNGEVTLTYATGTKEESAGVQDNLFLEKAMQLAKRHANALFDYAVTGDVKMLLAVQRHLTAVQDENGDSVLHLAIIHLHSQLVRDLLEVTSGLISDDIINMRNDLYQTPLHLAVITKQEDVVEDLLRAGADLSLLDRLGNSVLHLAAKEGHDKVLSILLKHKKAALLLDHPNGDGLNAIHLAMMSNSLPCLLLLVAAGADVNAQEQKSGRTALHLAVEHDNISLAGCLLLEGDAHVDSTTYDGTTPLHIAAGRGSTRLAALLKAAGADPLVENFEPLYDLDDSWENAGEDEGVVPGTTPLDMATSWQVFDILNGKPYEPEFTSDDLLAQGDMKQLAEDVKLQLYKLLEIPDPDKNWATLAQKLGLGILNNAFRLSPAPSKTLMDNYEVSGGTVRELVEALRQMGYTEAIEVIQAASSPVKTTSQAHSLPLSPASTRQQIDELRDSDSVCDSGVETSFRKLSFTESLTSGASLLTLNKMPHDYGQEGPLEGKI
T2 sequence (Q00653 whole entry, looked up): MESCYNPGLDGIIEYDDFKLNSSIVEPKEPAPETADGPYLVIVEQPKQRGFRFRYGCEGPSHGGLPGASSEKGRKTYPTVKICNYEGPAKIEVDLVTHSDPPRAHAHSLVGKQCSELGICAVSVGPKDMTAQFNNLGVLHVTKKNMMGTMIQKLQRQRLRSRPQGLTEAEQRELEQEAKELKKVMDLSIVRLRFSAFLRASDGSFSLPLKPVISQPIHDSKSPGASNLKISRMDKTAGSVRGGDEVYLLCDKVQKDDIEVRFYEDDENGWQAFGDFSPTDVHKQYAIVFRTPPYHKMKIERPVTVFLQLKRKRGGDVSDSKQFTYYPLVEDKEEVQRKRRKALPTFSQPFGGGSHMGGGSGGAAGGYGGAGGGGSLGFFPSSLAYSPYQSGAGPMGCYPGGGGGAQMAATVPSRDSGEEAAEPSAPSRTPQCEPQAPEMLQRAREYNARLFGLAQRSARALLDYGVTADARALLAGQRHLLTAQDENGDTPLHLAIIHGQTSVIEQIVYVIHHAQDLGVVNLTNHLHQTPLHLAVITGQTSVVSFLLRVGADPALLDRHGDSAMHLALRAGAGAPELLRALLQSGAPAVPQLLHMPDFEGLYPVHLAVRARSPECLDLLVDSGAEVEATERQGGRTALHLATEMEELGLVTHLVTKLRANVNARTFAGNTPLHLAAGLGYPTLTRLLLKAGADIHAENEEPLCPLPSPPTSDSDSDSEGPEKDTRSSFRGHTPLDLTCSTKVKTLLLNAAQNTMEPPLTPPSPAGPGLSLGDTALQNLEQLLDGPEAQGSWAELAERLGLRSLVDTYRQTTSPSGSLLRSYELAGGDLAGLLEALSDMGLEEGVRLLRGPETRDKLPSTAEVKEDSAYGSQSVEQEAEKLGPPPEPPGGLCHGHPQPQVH
T2 sequence (Q04206 whole entry, looked up): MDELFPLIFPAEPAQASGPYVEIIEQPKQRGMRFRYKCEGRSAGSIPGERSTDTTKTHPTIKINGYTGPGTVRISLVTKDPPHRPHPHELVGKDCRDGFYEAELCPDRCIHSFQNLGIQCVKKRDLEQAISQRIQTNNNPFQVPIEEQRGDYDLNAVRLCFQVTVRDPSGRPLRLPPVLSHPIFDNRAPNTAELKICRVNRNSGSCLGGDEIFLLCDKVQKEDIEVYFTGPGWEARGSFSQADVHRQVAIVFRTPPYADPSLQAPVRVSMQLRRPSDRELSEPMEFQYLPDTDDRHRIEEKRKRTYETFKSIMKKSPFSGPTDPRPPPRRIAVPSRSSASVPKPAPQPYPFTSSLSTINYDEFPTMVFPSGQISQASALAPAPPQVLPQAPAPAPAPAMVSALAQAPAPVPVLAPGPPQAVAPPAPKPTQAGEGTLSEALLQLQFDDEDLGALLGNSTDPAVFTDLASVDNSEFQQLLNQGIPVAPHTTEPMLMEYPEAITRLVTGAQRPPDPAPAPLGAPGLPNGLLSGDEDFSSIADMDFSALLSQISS

As for `CCCCCC(=O)O[C@@H]1C=C2COC(=O)[C@]2(O)[C@@]2(C)[C@H](O)CCC(C)(C)[C@H]12`, the inhibition result in series [1], in series [2], in series [3], in series [5], in series [6] and in [7] was “Active” each time. For the same molecule, the inhibition entry in [8], in series [9], in series [10], in series [11], in series [12] and in [15] was “Active” in each case. For the same molecule, the inhibition entry in series [18] and in series [19] was “Active” in each case. The inhibition result in [4] and in series [13] was “Dose-dependent effect” each time. Besides, the IC50 (as a rule, the concentration at which inhibition is half-maximal) was determined as 55 µM in series [14] and 49 µM in [17]. The Activity result in series [16] is given as “Non-toxic”.

For the origin of these results see ChEMBL document CHEMBL3259588, “Anti-inflammatory drimane sesquiterpene lactones from an Aspergillus species” (Bioorg Med Chem, 2014).
